Assay outcomes deposited in PubChem by several laboratories.
Rows were chosen to be rich in hits. Some 1.7% of all compounds tested hit in one or more screens of this group.
STEP inh: inhibitors of human striatal-enriched phosphatase STEP; recombinant STEP, OMFP fluorogenic substrate, fluorescence; inhibition, % at 20 µM; 360,000 tested, 0.25% active;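 active means inhibition at 20 µM, scaled per plate between control wells, above about 37%, limit read from the data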;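 further: 0% = DMSO with enzyme and substrate and 100% = substrate only without enzyme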
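material = STEP tyrosine phosphatase | reagent = fluorogenic phosphatase substrate OMFP at 25 µM final | doses = single compound dose of 20 µM, 1% DMSO final | schedule = 20 min reaction, room temperature, in the dark | measured by = fluorescence, 480/540 nm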
Scp1 inh: Scp-1 (human) phosphatase inhibition; Q9GZU7; Recombinant Scp1, phosphopeptide, malachite green phosphate absorbance; inhibition, % at 20 µM; 340,000 tested, 0.88% active; AID 493091;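 active means inhibition above about 50% at 20 µM, limit read from the data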;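 further: plate controls were DMSO wells with enzyme for no effect and wells lacking enzyme for full effect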
Target sequence (Q9GZU7 76-261 limits assumed): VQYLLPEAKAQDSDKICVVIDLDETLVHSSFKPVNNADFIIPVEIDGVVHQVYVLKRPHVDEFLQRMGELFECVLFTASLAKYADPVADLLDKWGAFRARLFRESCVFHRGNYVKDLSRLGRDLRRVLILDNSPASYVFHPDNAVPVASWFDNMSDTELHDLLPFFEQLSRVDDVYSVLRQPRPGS
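Material: truncated SCP-1 phosphatase (76-261aa) / Buffer or medium: 50 mM Tris acetate pH 5.5, 0.005% Tween-20, 10 mM MgCl2 / Compound dosing: one concentration, 20 µM, with 1.0% DMSO / Incubation: 45 min room-temperature reaction, 5 min colour, 30 min stabiliser / Detection: colorimetric free-phosphate detection, absorbance 630 nm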
LMPTP block: blocks human LMPTP phosphatase | recombinant LMPTP-A, OMFP fluorogenic substrate, fluorescence intensity | inhibition, % at 20 µM | 360,000 tested, 0.22% active | AID 651560;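 active means compounds that cut the enzyme signal by at least half of the control window in the single-dose screen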;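 further: plate controls were DMSO wells with enzyme plus substrate for no effect and substrate without enzyme for full effect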
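Test system: LMPTP-A phosphatase enzyme; input: 0.625 nM LMPTP-A final; reagent: OMFP substrate, 400 µM final; compound dosing: 20 µM single dose, 3% DMSO; incubation: 50 min dark incubation at room temperature; measured by: endpoint fluorescence intensity from OMFP dephosphorylation; measure: % inhibition relative to no-enzyme and uninhibited control wells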
SUMO1-SIM PPI: alters human SUMO1 binding to SIM partners; inhibition, % at 20 µM; SUMO1 binding to a labelled peptide, TR-FRET, 1 h; 360,000 tested, 0.33% active; P63165; AID 602429; in the data active means inhibition above about 37%
Target sequence (P63165 whole entry, looked up): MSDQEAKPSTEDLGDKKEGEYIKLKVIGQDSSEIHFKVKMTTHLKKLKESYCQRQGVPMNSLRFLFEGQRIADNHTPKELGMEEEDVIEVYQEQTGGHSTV
CASP6 VEID inh: inhibitors of human caspase-6 | purified caspase-6, Z-VEID-R110 cleavage fluorescence | inhibition, % at 12.5 µM | 350,000 tested, 0.53% active | AID 686996;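 active means mean inhibition across replicates at least about 35%, with every replicate also reaching that limit, limit read from the data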;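 further: 0% = median of neutral control wells and 100% = no fluorescence left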
Target sequence (P55212 24-179 limits assumed): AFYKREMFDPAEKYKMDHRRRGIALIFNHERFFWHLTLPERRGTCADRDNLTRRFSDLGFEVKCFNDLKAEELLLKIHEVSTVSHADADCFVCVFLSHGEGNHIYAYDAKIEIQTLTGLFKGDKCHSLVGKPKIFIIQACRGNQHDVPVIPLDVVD
Target sequence (P55212 194-293 limits assumed): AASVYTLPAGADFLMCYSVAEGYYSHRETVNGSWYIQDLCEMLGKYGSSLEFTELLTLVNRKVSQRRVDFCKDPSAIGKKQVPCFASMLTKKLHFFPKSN
DNMT1 inh: blocks human DNA methyltransferase DNMT1 | P26358 | DNMT1 molecular beacon, Hinp1I cleavage, fluorescence | inhibition (reported as % activation of signal), % at 10 µM | 360,000 tested, 0.83% active | AID 588458; in the data active means inhibition above about 50%
STEP conf: confirmation of human STEP phosphatase inhibitors | shares compounds with STEP inh | recombinant STEP, OMFP fluorogenic substrate, fluorescence | inhibition, % at 20 µM | 520 tested, 32% active; call rule not given here;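 further: 0% = enzyme with substrate plus DMSO and 100% = substrate without enzyme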
Numbers without * were called inactive.

Results for O=c1[nH]c(=O)n(Cc2ccccc2)c2nc(-c3ccc(Oc4ccc(F)cc4)c([N+](=O)[O-])c3)n(CCO)c12 ?
STEP inh: 0; Scp1 inh: -5; LMPTP block: 2; SUMO1-SIM PPI: -9; CASP6 VEID inh: -2; DNMT1 inh: -6

What do the screens show for `Cc1cc(=O)n2[nH]c(-c3ccc(F)cc3)cc2n1`?
STEP inh: 5; Scp1 inh: 0; LMPTP block: 2; SUMO1-SIM PPI: 2; DNMT1 inh: 2

What do the screens show for `CCOc1ccc(C(=O)N/N=C/c2ccc(-c3ccc(S(=O)(=O)Nc4ncccn4)cc3)o2)cc1`?
STEP inh: 1; Scp1 inh: -3; LMPTP block: 2; SUMO1-SIM PPI: 19; DNMT1 inh: 4

What do the screens show for `COc1ccc(C(=O)Cc2ccccc2)cc1OC`?
STEP inh: 1; Scp1 inh: -4; LMPTP block: -1; SUMO1-SIM PPI: -2; DNMT1 inh: 2

How did COc1ccc(C(=O)N/N=C/c2ccc(OC)c(COc3ccccc3)c2)cc1 do in these assays?
STEP inh: 2; Scp1 inh: 0; LMPTP block: 0; SUMO1-SIM PPI: -4; CASP6 VEID inh: -3; DNMT1 inh: -4

How did CCCCCNC(=O)C(CCc1ccccc1)n1c(=O)c(-c2cc3ccccc3[nH]2)nc2ccccc21 (stereo not given) do in these assays?
LMPTP block: 4; SUMO1-SIM PPI: 3; CASP6 VEID inh: -1

How did COc1cc2c(cc1NC(=O)c1cccc([N+](=O)[O-])c1)oc1ccccc12 do in these assays?
STEP inh: 84*; Scp1 inh: 28; LMPTP block: 66*; SUMO1-SIM PPI: -2; DNMT1 inh: 47; STEP conf: 12

How did Cc1nn2c(CN(C(=O)COc3ccccc3)c3ccccc3)nnc2c2ccccc12 do in these assays?
STEP inh: 122*; Scp1 inh: 3; LMPTP block: 0; SUMO1-SIM PPI: 7; DNMT1 inh: -1; STEP conf: -1

Results for COc1ccc(Br)cc1/C=C/C(=O)NC(=S)Nc1ccc(Cl)c(C(=O)O)c1 ?
STEP inh: 62*; Scp1 inh: 8; LMPTP block: 2; SUMO1-SIM PPI: 18; CASP6 VEID inh: 2; DNMT1 inh: 1; STEP conf: 8

How did C[C@@H]1CN([C@@H](C)CO)C(=O)Cc2cc(NC(=O)Cc3ccccc3)ccc2O[C@H]1CN(C)Cc1ccc(Cl)c(Cl)c1 do in these assays?
CASP6 VEID inh: 0

Results for CC#CCN(CC#CC)S(=O)(=O)c1ccc(S(=O)(=O)N2CCOCC2)cc1 ?
STEP inh: -3; Scp1 inh: -3; LMPTP block: -1; SUMO1-SIM PPI: 1; DNMT1 inh: 5

What do the screens show for `CCOc1cc(/C=C(\C#N)C(=O)Nc2cccc(C(=O)O)c2)ccc1OCc1ccccc1Cl`?
STEP inh: 20; Scp1 inh: 46; LMPTP block: 3; SUMO1-SIM PPI: 30; DNMT1 inh: 7

Results for O=C(O)/C=C/c1cn(-c2ccccc2)nc1-c1cc2ccccc2oc1=O ?
STEP inh: 4; Scp1 inh: -7; LMPTP block: 0; SUMO1-SIM PPI: 6; CASP6 VEID inh: 3; DNMT1 inh: 1

How did CSc1ccc(C(=S)N2CCN(C)CC2)cc1 do in these assays?
STEP inh: 73*; Scp1 inh: -6; LMPTP block: -1; SUMO1-SIM PPI: -1; DNMT1 inh: -5; STEP conf: 26

How did CCc1ccc(NC(=O)Cc2cn(C)c3ccccc23)cc1 do in these assays?
STEP inh: 44*; Scp1 inh: -6; LMPTP block: 5; SUMO1-SIM PPI: -1; DNMT1 inh: 0; STEP conf: 48*

What do the screens show for `COc1cc(Cl)ccc1NC(=S)N(CCN1CCOCC1)C1CCN(C(C)=O)CC1`?
STEP inh: 51*; Scp1 inh: 0; LMPTP block: -2; SUMO1-SIM PPI: -2; CASP6 VEID inh: 4; DNMT1 inh: 0; STEP conf: 8

What do the screens show for `O=C(COc1cccc2ccccc12)N/N=C/c1ccco1`?
STEP inh: 1; Scp1 inh: -2; LMPTP block: -2; SUMO1-SIM PPI: -17; CASP6 VEID inh: -1; DNMT1 inh: 1

Results for NC(=O)CSc1nc2cc(S(=O)(=O)N3CCOCC3)ccc2o1 ?
STEP inh: 56*; Scp1 inh: 7; LMPTP block: -1; SUMO1-SIM PPI: -5; CASP6 VEID inh: 0; DNMT1 inh: 5; STEP conf: 1

How did CN1CCN(C(=S)c2ccc([N+](=O)[O-])cc2)CC1 do in these assays?
STEP inh: 80*; Scp1 inh: -7; LMPTP block: 1; SUMO1-SIM PPI: -24; CASP6 VEID inh: -7; DNMT1 inh: -2; STEP conf: 34

How did CN1[C@H](CO)[C@H]2c3ccccc3N(C(=O)Nc3ccccc3F)C[C@H]21 do in these assays?
CASP6 VEID inh: 2

How did Cc1ccc(SCc2c(C(=O)N/N=C/c3ccc(C)o3)nnn2-c2nonc2N)cc1 do in these assays?
STEP inh: 2; LMPTP block: 1; SUMO1-SIM PPI: -8; CASP6 VEID inh: 4; DNMT1 inh: -5

Results for COc1c(C)cc(C(=O)C2CCCN(C(=O)c3cccc(F)c3)C2)cc1C (stereo not given) ?
STEP inh: -2; Scp1 inh: -7; LMPTP block: 0; SUMO1-SIM PPI: -8; CASP6 VEID inh: 0; DNMT1 inh: 2

How did Cc1cc2nc(/C=C/c3nc4cc(C)c(C)cc4[nH]3)[nH]c2cc1C do in these assays?
STEP inh: 46*; Scp1 inh: -4; LMPTP block: 39; SUMO1-SIM PPI: -1; CASP6 VEID inh: 1; DNMT1 inh: 27; STEP conf: 19

What do the screens show for `O=C1CC(=O)Nc2cc(S(=O)(=O)NCc3cccs3)ccc2N1`?
STEP inh: 74*; Scp1 inh: -3; LMPTP block: -1; SUMO1-SIM PPI: -2; CASP6 VEID inh: -3; DNMT1 inh: 3; STEP conf: 8

What do the screens show for `O=C(NC1CCCCCC1)C(=S)NC1CCCCC1`?
STEP inh: 57*; Scp1 inh: -6; LMPTP block: -1; SUMO1-SIM PPI: 0; CASP6 VEID inh: -4; DNMT1 inh: 2; STEP conf: 31*

What do the screens show for `Cc1c(OCC(F)(F)F)ccnc1CS(=O)c1nc2ccccc2[nH]1` (stereo not given)?
STEP inh: 3; Scp1 inh: -11; LMPTP block: 7; SUMO1-SIM PPI: -4; CASP6 VEID inh: 2; DNMT1 inh: -8
